The record followed here is ChEMBL document CHEMBL1124798, “Design of peptidomimetic delta opioid receptor antagonists using the message-address concept” (J Med Chem, 1990).

Where a SMILES comes first, the peptide text is derived from it. [ ]: non-standard residue; d: D form. The star is where a group is joined. Tyr(Nα,Nα-allyl2) = C=CCN(CC=C)[C@@H](Cc1ccc(O)cc1)C(=O)*; Aib = CC(C)(N)C(=O)O

The target of experiment [1] is T1, Mu-type opioid receptor (Cavia porcellus, UniProt P97266). The experiment can be described thus: Binding affinity was measured by the displacement of [3H]- DAMGO in guinea pig brain membrane of Opioid receptor mu 1. The format is cell membranes. The essentials: (§1)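 Radioligand displacement from guinea pig brain membranes, modified Werling method. μ sites: [3H]DAMGO. δ sites: [3H]DADLE with 1 μM DAMGO. κ sites: [3H]ethylketazocine with 1 μM DAMGO.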
(Loss of bound radioactivity is the signal in a displacement assay; it reports binding, not function.)

Experiment [2] addresses T1, Mu-type opioid receptor. Briefly: Binding affinity was measured by the displacement of [3H]- DAMGO in guinea pig brain membrane of opioid receptor mu. The experiment is classed as cell membranes. The essentials:
as §1

In experiment [3] the target is Kappa-type opioid receptor (Cavia porcellus) (UniProt P41144). The experiment can be described thus: Antagonist potency was determined as the ratio of [antagonist] to (IC50 ratio-1) for Opioid receptor kappa 1. The experiment is classed as functional. The essentials:
(§2)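 Ke (nM) = [antagonist]/(IC50 ratio − 1). IC50 ratio is agonist IC50 with antagonist over the control IC50 in the same preparation. Antagonist preincubated 15 min. Agonists: DADLE in mouse vas deferens (δ); morphine (μ) and ethylketazocine (κ) in guinea pig ileum. n ≥ 3.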

Experiment [4] deals with Mu-type opioid receptor (Cavia porcellus) (UniProt P97266). To be noted: Ileum, 200 nM.
For experiment [5], the target named is T2, Kappa-type opioid receptor (Cavia porcellus, UniProt P41144). Briefly: Binding affinity was measured by the displacement of [3H]- EK in guinea pig brain membrane of opioid receptor kappa. The experiment is classed as cell membranes. The essentials: as §1
The target of experiment [6] is Mu-type opioid receptor (Cavia porcellus) (UniProt P97266). The experiment can be described thus: Antagonist potency was determined as the ratio of [antagonist] to (IC50 ratio-1) for Opioid receptor mu 1. The format is functional. The essentials:
as §2

Experiment [7] shares this target. Briefly: Opioid receptor mu 1 antagonistic activity was measured by the displacement of morphine in the guinea pig ileum at a concentration of 200 nM. The experiment is classed as functional, tissue-based. The essentials: (§3)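 Guinea pig ileum. Antagonist (nM, as stated on line) incubated 15 min before testing. Agonists: morphine (μ) and ethylketazocine (κ).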
The target in experiment [8] is Delta-type opioid receptor (Mus musculus) (UniProt P32300). The experiment can be described thus: Opioid receptor delta 1 antagonistic activity was measured by the displacement of DADLE in the mouse vas deferens at tha concentration of 200 nM. The format is functional. The essentials: (§4)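 Mouse vas deferens. Antagonist (nM, as stated on line) incubated with the preparation 15 min before testing. δ agonist [D-Ala2,D-Leu5]enkephalin.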

The target in experiment [9] is T2, Kappa-type opioid receptor. The experiment can be described thus: Binding affinity was measured by the displacement of [3H]- EK in guinea pig brain membrane of Opioid receptor kappa 1. The experiment is classed as cell membranes. The essentials:
as §1

For experiment [10], the target named is Opioid receptors; delta & kappa (Homo sapiens) (UniProt P41145+P41143). Briefly: Selectivity ratio was determined from Ke value of Opioid receptor kappa 1 and Opioid receptor delta 1. The format is protein assay. The note with it: Cavia porcellus. The essentials:
(§5)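 Ratios of Ke values, μ/δ or κ/δ. Each Ke = [antagonist]/(IC50 ratio − 1). δ from DADLE in mouse vas deferens; μ (morphine) and κ (ethylketazocine) in guinea pig ileum. 15 min antagonist preincubation, n ≥ 3.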

Experiment [11] addresses Delta-type opioid receptor (Mus musculus) (UniProt P32300). Briefly: Opioid receptor delta antagonistic activity was measured by the displacement of DADLE in the mouse vas deferens at tha concentration of 200 nM. The experiment is classed as functional. The essentials:
as §4

Experiment [12] has as its target Opioid receptors; mu & delta (Homo sapiens) (UniProt P41143+P35372). The experiment can be described thus: Selectivity ratio was determined from Ke value of Opioid receptor mu 1 and Opioid receptor delta 1. The experiment is classed as protein assay. The note with it: Cavia porcellus. The essentials: as §5
Experiment [13] deals with Delta-type opioid receptor (Mus musculus) (UniProt P32300). Briefly: Antagonist potency was determined as the ratio of [antagonist] to (IC50 ratio-1) for opioid receptor delta 1. The experiment is classed as functional. The essentials: as §2
Experiment [14] deals with Kappa-type opioid receptor (Cavia porcellus) (UniProt P41144). The experiment can be described thus: Opioid receptor kappa antagonistic activity was measured by the displacement of ethylketazocine in the guinea pig ileum at a concentration of 200 nM. The experiment is classed as functional, tissue-based. The essentials:
as §3

For experiment [15] the target is unchanged. The experiment can be described thus: Opioid receptor kappa 1 antagonistic activity was measured by the displacement of ethylketazocine in the guinea pig ileum at a concentration of 200 nM. The format is functional, tissue-based. The essentials: as §3
The target in experiment [16] is Mu-type opioid receptor (Cavia porcellus) (UniProt P97266). The experiment can be described thus: Opioid receptor mu 1 antagonistic activity was measured by the displacement of morphine in the guinea pig ileum at a concentration of 100 nM. The experiment is classed as functional, tissue-based. The essentials:
as §3

Experiment [17] addresses Kappa-type opioid receptor (Cavia porcellus) (UniProt P41144). Briefly: Opioid receptor kappa 1 antagonistic activity was measured by the displacement of ethylketazocine in the guinea pig ileum at a concentration of 100 nM. The experiment is classed as functional, tissue-based. The essentials:
as §3

Experiment [18] has the same target. The experiment can be described thus: Opioid receptor kappa antagonistic activity was measured by the displacement of ethylketazocine in the guinea pig ileum at a concentration of 100 nM. The format is functional, tissue-based. The essentials: as §3
The target of experiment [19] is Mu-type opioid receptor (Cavia porcellus) (UniProt P97266). Briefly: Opioid receptor mu antagonistic activity was measured by the displacement of morphine in the guinea pig ileum at a concentration of 100 nM. The experiment is classed as functional, tissue-based. The essentials:
as §3

The target is the same in experiment [20]. The experiment can be described thus: Opioid receptor mu antagonistic activity was measured by the displacement of morphine in the guinea pig ileum at a concentration of 200 nM. The format is functional, tissue-based. The essentials:
as §3

Experiment [21] addresses Delta-type opioid receptor (Mus musculus) (UniProt P32300). Briefly: Opioid receptor delta 1 antagonistic activity was measured by the displacement of DADLE in the mouse vas deferens at a concentration of 100 nM. The format is functional. The essentials: as §4
Experiment [22] shares this target. The experiment can be described thus: Opioid receptor delta antagonistic activity was measured by the displacement of DADLE in the mouse vas deferens at a concentration of 100 nM. The format is functional. The essentials: as §4

Chain of Delta-type opioid receptor (Mus musculus) (P32300 whole entry): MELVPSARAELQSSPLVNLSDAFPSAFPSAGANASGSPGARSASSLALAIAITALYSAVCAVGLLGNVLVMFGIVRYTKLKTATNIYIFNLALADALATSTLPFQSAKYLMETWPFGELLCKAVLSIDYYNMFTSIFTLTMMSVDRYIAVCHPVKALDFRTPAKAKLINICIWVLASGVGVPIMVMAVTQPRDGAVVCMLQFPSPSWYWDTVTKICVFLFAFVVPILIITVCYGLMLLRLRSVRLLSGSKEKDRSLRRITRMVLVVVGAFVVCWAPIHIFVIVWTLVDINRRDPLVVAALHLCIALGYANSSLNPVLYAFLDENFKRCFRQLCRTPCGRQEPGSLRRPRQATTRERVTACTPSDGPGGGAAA
T1 sequence (P97266 whole entry): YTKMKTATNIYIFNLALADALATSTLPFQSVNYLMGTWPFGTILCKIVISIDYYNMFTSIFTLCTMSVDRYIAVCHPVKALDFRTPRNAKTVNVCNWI
Chain of Mu-type opioid receptor (Cavia porcellus) (P97266 whole entry): as above
T2 sequence (P41144 whole entry): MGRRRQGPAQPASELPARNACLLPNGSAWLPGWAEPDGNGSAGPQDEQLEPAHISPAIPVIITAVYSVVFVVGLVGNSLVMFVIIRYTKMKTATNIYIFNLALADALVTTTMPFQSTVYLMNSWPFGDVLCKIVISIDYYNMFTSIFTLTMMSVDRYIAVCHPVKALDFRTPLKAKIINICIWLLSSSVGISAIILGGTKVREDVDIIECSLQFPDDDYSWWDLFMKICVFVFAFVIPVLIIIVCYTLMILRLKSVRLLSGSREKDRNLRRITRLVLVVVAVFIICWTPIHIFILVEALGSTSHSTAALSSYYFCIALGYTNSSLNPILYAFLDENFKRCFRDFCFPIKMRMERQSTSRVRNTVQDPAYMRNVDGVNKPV
Chain of Kappa-type opioid receptor (Cavia porcellus) (P41144 whole entry): as above
Chain of Opioid receptors; delta & kappa (Homo sapiens) (P41143 whole entry, looked up): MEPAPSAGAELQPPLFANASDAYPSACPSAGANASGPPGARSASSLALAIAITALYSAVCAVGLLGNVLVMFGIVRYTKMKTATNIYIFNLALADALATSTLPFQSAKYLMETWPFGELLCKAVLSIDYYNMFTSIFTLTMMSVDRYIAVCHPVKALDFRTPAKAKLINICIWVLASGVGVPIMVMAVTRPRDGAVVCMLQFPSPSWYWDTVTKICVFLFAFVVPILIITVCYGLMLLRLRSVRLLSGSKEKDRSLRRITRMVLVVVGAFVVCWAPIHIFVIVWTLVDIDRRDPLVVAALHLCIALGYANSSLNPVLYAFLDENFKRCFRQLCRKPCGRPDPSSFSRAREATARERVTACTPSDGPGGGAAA
Chain of Opioid receptors; delta & kappa (Homo sapiens) (P41145 whole entry, looked up): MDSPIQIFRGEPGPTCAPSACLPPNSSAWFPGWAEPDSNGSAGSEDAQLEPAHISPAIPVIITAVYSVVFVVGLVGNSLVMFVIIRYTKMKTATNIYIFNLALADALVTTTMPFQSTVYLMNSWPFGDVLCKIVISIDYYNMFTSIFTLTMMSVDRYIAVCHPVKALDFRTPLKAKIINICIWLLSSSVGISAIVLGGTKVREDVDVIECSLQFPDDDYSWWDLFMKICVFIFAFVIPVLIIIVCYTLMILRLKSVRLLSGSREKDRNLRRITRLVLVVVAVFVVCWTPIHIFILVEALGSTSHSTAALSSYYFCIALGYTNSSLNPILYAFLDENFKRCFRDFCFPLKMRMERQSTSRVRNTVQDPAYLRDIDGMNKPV
Chain of Opioid receptors; mu & delta (Homo sapiens) (P35372 whole entry, looked up): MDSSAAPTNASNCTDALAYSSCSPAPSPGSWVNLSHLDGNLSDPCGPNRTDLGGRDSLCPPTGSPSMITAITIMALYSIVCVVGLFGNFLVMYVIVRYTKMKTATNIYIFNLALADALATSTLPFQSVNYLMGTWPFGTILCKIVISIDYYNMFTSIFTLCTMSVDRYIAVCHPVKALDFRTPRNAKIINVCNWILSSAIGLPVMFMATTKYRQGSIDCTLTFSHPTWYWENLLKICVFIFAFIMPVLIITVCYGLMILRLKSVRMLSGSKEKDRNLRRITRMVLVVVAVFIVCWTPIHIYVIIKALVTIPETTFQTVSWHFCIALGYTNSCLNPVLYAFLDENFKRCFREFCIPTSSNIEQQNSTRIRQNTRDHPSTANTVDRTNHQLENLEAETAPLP
Chain of Opioid receptors; mu & delta (Homo sapiens) (P41143 whole entry, looked up): as the sequence (P41143 whole entry, looked up) above

`Oc1ccc2c3c1O[C@H]1c4[nH]c5ccc(F)cc5c4C[C@@]4(O)[C@@H](C2)N(CC2CC2)CC[C@]314`: the Ki at Mu-type opioid receptor [1] was 1.7 nM; at Mu-type opioid receptor [2], 1.7 nM; in experiment [5] it was 15 nM; in experiment [9], 15 nM. For the same compound, the figures for the Ke in experiment [3], in experiment [6] and in experiment [13] were 38 nM, 49 nM and 1.9 nM, respectively. For the same compound, the IC50 ratio in [4] is 5.1; in [7], 5.1; in experiment [8] it was 104; in [11], 104; in experiment [14], 6.3; in [15], 6.3. Besides, the Selectivity ratio in [10] turned out to be 19; in experiment [12], 25.
Regarding `Cc1ccc2[nH]c3c(c2c1)C[C@@]1(O)[C@H]2Cc4ccc(O)c5c4[C@@]1(CCN2CC1CC1)[C@H]3O5`, the IC50 ratio in [16] amounted to 1.6; in experiment [17], 1.4; in experiment [18], 1.4; in experiment [8], 55.4; in experiment [19], 1.6; in experiment [11], 55.4. Further, the Ke in [3] was more than 250 nM; in experiment [6], more than 167 nM; in experiment [13], 3.7 nM. Further, the Selectivity ratio in [10] is more than 68; in experiment [12], more than 45.
Regarding `O=[N+]([O-])c1ccc2[nH]c3c(c2c1)C[C@@]1(O)[C@H]2Cc4ccc(O)c5c4[C@@]1(CCN2CC1CC1)[C@H]3O5`, the Ke in experiment [3] was more than 870 nM; in experiment [6], more than 230 nM; in experiment [13], 146 nM. Further, the IC50 ratio worked out at 1.9 in [20]; 1.9 in experiment [7]; 2.4 in [8]; 2.4 in experiment [11]; 1.2 in [14]; 1.2 in experiment [15]. The results for the Selectivity ratio in experiment [10] and in experiment [12] were more than 5.6 and more than 1.6, respectively.
Regarding `C=CCN1CC[C@]23c4c5ccc(O)c4O[C@H]2c2[nH]c4ccccc4c2C[C@@]3(O)[C@H]1C5`, the Ki at Mu-type opioid receptor [1] came out at 104 nM; at Mu-type opioid receptor [2], 104 nM; in experiment [5], 321 nM; in [9] it was 321 nM. Moreover, the IC50 ratio in [16] came to 1.1; in [17], 2.2; in experiment [21], 93; in [18] it was 2.2; in [19], 1.1; in experiment [22], 93. The Ke in [3] was more than 82 nM; in experiment [6] it was more than 714 nM; in experiment [13] it was 1.1 nM. The Selectivity ratio in [10] is more than 75; in [12], more than 655.
With `Oc1ccc2c3c1O[C@H]1c4[nH]c5c(F)cccc5c4C[C@@]4(O)[C@@H](C2)N(CC2CC2)CC[C@]314`, the inhibition constant Ki at Mu-type opioid receptor [1] stood at 49 nM; at Mu-type opioid receptor [2], 49 nM; in experiment [5], 321 nM; in experiment [9] it was 321 nM. The IC50 ratio in experiment [16] turned out to be 5.3; in experiment [17], 1.3; in experiment [21], 287; in [18] it was 1.3; in [19], 5.3; in experiment [22] it was 287. Moreover, the figures for the Ke in [3], in experiment [6] and in [13] were more than 333 nM, 23 nM and 0.35 nM, respectively. For the same compound, the figures for the Selectivity ratio in experiment [10] and in experiment [12] were more than 951 and 67, respectively.
Take `COc1ccc2[nH]c3c(c2c1)C[C@@]1(O)[C@H]2Cc4ccc(O)c5c4[C@@]1(CCN2CC1CC1)[C@H]3O5`: the IC50 ratio in experiment [16] worked out at 2.6; in experiment [17] it was 9.2; in experiment [18] it was 9.2; in [8], 53; in experiment [19], 2.6; in experiment [11] it was 53. Further, the Ke in experiment [3] was 12 nM; in experiment [6], more than 63 nM; in experiment [13], 3.8 nM. The Selectivity ratio in experiment [10] was 3.2; in experiment [12] it was more than 16.
As to `COc1cccc2c3c([nH]c12)[C@@H]1Oc2c(O)ccc4c2[C@@]12CCN(CC1CC1)[C@H](C4)[C@]2(O)C3`, the inhibition constant (Ki) on Mu-type opioid receptor [1] came to 16 nM; on Mu-type opioid receptor [2] it was 16 nM; in experiment [5], 43 nM; in [9], 43 nM. In addition, the IC50 ratio in [16] amounted to 3; in [17], 1.5; in experiment [21] it was 66; in experiment [18], 1.5; in experiment [19] it was 3; in [22] it was 66. Moreover, the results for the Ke in experiment [3], in experiment [6] and in experiment [13] were more than 185 nM, 50 nM and 1.5 nM, respectively. Also, the Selectivity ratio in experiment [10] was more than 120; in experiment [12] it was 32.
On to `Oc1ccc2c3c1O[C@H]1c4[nH]c5c(Br)cccc5c4C[C@@]4(O)[C@@H](C2)N(CC2CC2)CC[C@]314`, for which the inhibition constant Ki on Mu-type opioid receptor [1] is 29 nM; on Mu-type opioid receptor [2] it was 29 nM; in experiment [5], 333 nM; in experiment [9], 333 nM. The IC50 ratio in experiment [16] was 2.2; in [17], 1.7; in [21] it was 85; in experiment [18], 1.7; in experiment [19], 2.2; in experiment [22] it was 85. In addition, the results for the Ke in experiment [3], in experiment [6] and in experiment [13] were more than 143 nM, 83 nM and 1.2 nM, respectively. For the same compound, the Selectivity ratio in experiment [10] is more than 121; in experiment [12] it was 71.
Consider `C=CCN(CC=C)[C@@H](Cc1ccc(O)cc1)C(=O)NC(C)(C)C(=O)NC(C)(C)C(=O)N[C@@H](Cc1ccccc1)C(=O)N[C@@H](CC(C)C)C(=O)O` ({Tyr(Nα,Nα-allyl2)}-[Aib][Aib]FL-OH), for which the Ki (on Mu-type opioid receptor [1]; at Mu-type opioid receptor [2]; in experiment [5]; in experiment [9]) was more than 1000 nM each time. Moreover, the IC50 ratio in experiment [16] stood at 0.6; in [17], 0.8; in [21] it was 15.6; in experiment [18], 0.8; in experiment [19], 0.6; in experiment [22], 15.6. In addition, the Ke is more than 1250 nM in [3], more than 1670 nM in [6] and 69 nM in [13]. The Selectivity ratio in experiment [10] was more than 18; in experiment [12], more than 24.

As usually defined, the Ki is the dissociation constant of the complex between target and ligand, obtained from inhibition or displacement. Lower therefore signals tighter binding.
